Results taken from ChEMBL document CHEMBL4052613, “Structure-activity relationship studies of 1,7-diheteroarylhepta-1,4,6-trien-3-ones with two different terminal rings in prostate epithelial cell models” (Eur J Med Chem, 2017).

What was measured:
PWR-1E = assay: Antiproliferative activity against human PWR-1E cells after 3 days by WST-1 assay; type: cell-based; conditions: 72 h
Procedure, shortened: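 PWR-1E non-neoplastic prostate epithelial cells grown in keratinocyte serum-free medium with bovine pituitary extract and recombinant human EGF. WST-1 proliferation read-out after 3 days of exposure.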

PC-3 [1] = assay: Induction of apoptosis in human PC3 cells assessed as necrotic cells at 40 uM after 16 hrs by F2N12S orange and SYTOX green double staining based flow cytometry (reference value: 2 to 3%); type: functional
PC-3 [2] = assay: Induction of apoptosis in human PC3 cells assessed as viable cells at 30 uM after 16 hrs by F2N12S orange and SYTOX green double staining based flow cytometry (reference value: 95%); type: functional; conditions: PC-3, 16 h, read-out: Activity
PC-3 [3] = assay: Induction of apoptosis in human PC3 cells assessed as necrotic cells at 20 uM after 16 hrs by F2N12S orange and SYTOX green double staining based flow cytometry (reference value: 2 to 3%); type: functional
PC-3 [4] = assay: Induction of apoptosis in human PC3 cells assessed as apoptotic cells at 40 uM after 16 hrs by F2N12S orange and SYTOX green double staining based flow cytometry (reference value: 2 to 3%); type: functional
PC-3 [5] = assay: Induction of apoptosis in human PC3 cells assessed as necrotic cells at 30 uM after 16 hrs by F2N12S orange and SYTOX green double staining based flow cytometry (reference value: 2 to 3%); type: functional
PC-3 [6] = assay: Induction of apoptosis in human PC3 cells assessed as necrotic cells at 5 uM after 16 hrs by F2N12S orange and SYTOX green double staining based flow cytometry (reference value: 2 to 3%); type: functional
PC-3 [7] = assay: Induction of apoptosis in human PC3 cells assessed as apoptotic cells at 20 uM after 16 hrs by F2N12S orange and SYTOX green double staining based flow cytometry (reference value: 2 to 3%); type: functional
PC-3 [8] = assay: Induction of apoptosis in human PC3 cells assessed as apoptotic cells at 5 uM after 16 hrs by F2N12S orange and SYTOX green double staining based flow cytometry (reference value: 2 to 3%); type: functional
PC-3 [9] = assay: Induction of apoptosis in human PC3 cells assessed as apoptotic cells at 30 uM after 16 hrs by F2N12S orange and SYTOX green double staining based flow cytometry (reference value: 2 to 3%); type: functional
PC-3 [10] = assay: Induction of apoptosis in human PC3 cells assessed as viable cells at 40 uM after 16 hrs by F2N12S orange and SYTOX green double staining based flow cytometry (reference value: 95%); type: functional; conditions: PC-3, 16 h, read-out: Activity
PC-3 [11] = assay: Induction of apoptosis in human PC3 cells assessed as viable cells at 20 uM after 16 hrs by F2N12S orange and SYTOX green double staining based flow cytometry (reference value: 95%); type: functional; conditions: PC-3, 16 h, read-out: Activity
PC-3 [12] = assay: Induction of apoptosis in human PC3 cells assessed as apoptotic cells at 10 uM after 16 hrs by F2N12S orange and SYTOX green double staining based flow cytometry (reference value: 2 to 3%); type: functional
PC-3 [13] = assay: Induction of apoptosis in human PC3 cells assessed as necrotic cells at 10 uM after 16 hrs by F2N12S orange and SYTOX green double staining based flow cytometry (reference value: 2 to 3%); type: functional
PC-3 [14] = assay: Induction of apoptosis in human PC3 cells assessed as viable cells at 10 uM after 16 hrs by F2N12S orange and SYTOX green double staining based flow cytometry (reference value: 95%); type: functional; conditions: PC-3, 16 h, read-out: Activity
PC-3 [15] = assay: Induction of apoptosis in human PC3 cells assessed as viable cells at 5 uM after 16 hrs by F2N12S orange and SYTOX green double staining based flow cytometry (reference value: 95%); type: functional; conditions: PC-3, 16 h, read-out: Activity

| SMILES | IC50 (PWR-1E) [µM] | Activity (PC-3 [1]) [%] | viability at 30 µM (PC-3 [2]) [%] | Activity (PC-3 [3]) [%] | Activity (PC-3 [4]) [%] | Activity (PC-3 [5]) [%] | Activity (PC-3 [6]) [%] | Activity (PC-3 [7]) [%] | Activity (PC-3 [8]) [%] | Activity (PC-3 [9]) [%] | viability at 40 µM (PC-3 [10]) [%] | viability at 20 µM (PC-3 [11]) [%] | Activity (PC-3 [12]) [%] | Activity (PC-3 [13]) [%] | viability at 10 µM (PC-3 [14]) [%] | viability at 5 µM (PC-3 [15]) [%] |
| --- | --- | --- | --- | --- | --- | --- | --- | --- | --- | --- | --- | --- | --- | --- | --- | --- |
| COc1cc(/C=C/C(=O)CC(=O)/C=C/c2ccc(O)c(OC)c2)ccc1O [CURCUMIN] | 8.14 |  |  |  |  |  |  |  |  |  |  |  |  |  |  |  |
| CN[C@@H]1C[C@H]2O[C@@](C)([C@@H]1OC)n1c3ccccc3c3c4c(c5c6ccccc6n2c5c31)C(=O)NC4 [STAUROSPORINE] |  | 9 | 46 | 8 | 60 | 8 | 4 | 24 | 9 | 47 | 31 | 68 | 10 | 6 | 84 | 87 |
